From ChEMBL document CHEMBL5149991 (J Med Chem, 2021)

What was measured:
[1] = biological target: T1, D(2) dopamine receptor (Homo sapiens, UniProt P14416); assay type: functional, cell-based, HEK293T;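 also: agonist mode, β-arrestin2 recruitment to the human D2 long isoform stably expressed in HEK293T cells, read by split luciferase complementation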
[2] = biological target: T2, D(3) dopamine receptor (Homo sapiens, UniProt P35462); assay: Agonist activity at human D3 receptor stably expressed in HEK293T cells co-expressing ElucN-betaarr2 hD3R-ElucC by beta-arrestin2 recruitment assay; assay type: functional, cell-based
T2 sequence (P35462 whole entry): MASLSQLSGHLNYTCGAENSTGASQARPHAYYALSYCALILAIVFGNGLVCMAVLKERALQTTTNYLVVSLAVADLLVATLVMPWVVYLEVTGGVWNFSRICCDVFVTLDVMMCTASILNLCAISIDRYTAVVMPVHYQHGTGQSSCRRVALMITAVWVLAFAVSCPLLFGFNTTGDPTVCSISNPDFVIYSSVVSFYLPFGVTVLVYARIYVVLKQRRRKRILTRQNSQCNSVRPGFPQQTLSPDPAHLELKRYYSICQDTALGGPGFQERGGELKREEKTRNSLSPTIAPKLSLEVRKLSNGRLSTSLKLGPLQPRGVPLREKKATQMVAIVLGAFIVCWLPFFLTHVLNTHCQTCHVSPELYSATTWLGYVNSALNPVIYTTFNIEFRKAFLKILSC

[3] = biological target: T1, D(2) dopamine receptor; assay: Displacement of [3H]N-methylspiperone from human D2 long receptor stably expressed in HEK293T cells co-expressing luciferase and CEK incubated for 140 mins by radioligand competition binding based assay; assay type: cell-based
[4] = biological target: Histamine H1 receptor (Homo sapiens, UniProt P35367)
Chain of Histamine H1 receptor (P35367 whole entry): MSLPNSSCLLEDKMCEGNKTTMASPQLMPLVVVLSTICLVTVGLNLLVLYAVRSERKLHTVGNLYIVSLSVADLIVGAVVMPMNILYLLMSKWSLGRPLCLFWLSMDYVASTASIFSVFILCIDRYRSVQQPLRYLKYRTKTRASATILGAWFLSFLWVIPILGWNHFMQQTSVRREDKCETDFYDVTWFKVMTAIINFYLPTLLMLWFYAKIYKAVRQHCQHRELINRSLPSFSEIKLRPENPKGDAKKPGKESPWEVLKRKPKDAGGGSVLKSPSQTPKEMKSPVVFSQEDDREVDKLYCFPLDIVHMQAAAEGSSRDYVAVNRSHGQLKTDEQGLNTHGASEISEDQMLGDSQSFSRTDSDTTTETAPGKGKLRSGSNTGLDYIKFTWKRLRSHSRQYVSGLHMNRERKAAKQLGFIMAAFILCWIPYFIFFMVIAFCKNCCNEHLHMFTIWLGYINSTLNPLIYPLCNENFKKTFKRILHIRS

[5] = biological target: T3, Histamine H2 receptor (Homo sapiens, UniProt P25021); assay: Agonist activity at human histamine H2 receptor stably expressed in baculovirus infected Sf9 cell membrane co-expressing RG-Salpha S incubated for 90 mins by [35S]GTPgammaS binding based liquid scintillation counting method; assay type: functional, cell membranes
T3 sequence (P25021 whole entry): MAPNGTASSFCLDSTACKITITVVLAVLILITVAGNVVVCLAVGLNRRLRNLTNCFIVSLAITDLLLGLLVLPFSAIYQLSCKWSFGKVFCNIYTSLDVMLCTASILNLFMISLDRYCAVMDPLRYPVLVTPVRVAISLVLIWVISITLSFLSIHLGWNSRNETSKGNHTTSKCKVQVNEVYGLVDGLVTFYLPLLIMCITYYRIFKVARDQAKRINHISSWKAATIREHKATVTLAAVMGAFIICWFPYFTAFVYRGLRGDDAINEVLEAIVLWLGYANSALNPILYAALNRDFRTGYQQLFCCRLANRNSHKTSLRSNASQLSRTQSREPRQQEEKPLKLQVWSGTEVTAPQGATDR

[6] = biological target: Histamine H4 receptor (Homo sapiens, UniProt Q9H3N8)
Chain of Histamine H4 receptor (Q9H3N8 whole entry): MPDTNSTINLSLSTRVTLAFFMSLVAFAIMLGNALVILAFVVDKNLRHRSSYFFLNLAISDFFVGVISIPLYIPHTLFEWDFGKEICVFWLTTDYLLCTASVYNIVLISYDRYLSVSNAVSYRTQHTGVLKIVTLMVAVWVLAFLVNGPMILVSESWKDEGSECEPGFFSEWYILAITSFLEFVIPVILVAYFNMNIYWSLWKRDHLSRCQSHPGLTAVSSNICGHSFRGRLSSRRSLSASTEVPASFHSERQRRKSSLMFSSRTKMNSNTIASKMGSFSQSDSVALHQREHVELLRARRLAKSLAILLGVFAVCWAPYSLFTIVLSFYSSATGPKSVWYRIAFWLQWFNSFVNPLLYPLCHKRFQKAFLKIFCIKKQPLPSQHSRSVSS

[7] = biological target: T3, Histamine H2 receptor; assay: Displacement of [3H]UR-DE257 from human histamine H2 receptor stably expressed in baculovirus infected Sf9 cell membrane co-expressing RG-Salpha S incubated for 60 mins by scintillation counting analysis; assay type: cell membranes
[8] = biological target: T2, D(3) dopamine receptor; assay: Displacement of [3H]N-methylspiperone from human D3 receptor stably expressed in HEK293T cells co-expressing luciferase and CEK incubated for 140 mins by radioligand competition binding based assay; assay type: cell-based
[9] = biological target: T3, Histamine H2 receptor; assay: Agonist activity at human histamine H2 receptor stably expressed in HEK293T cells co-expressing ARRB2 incubated for 60 mins by beta-arrestin2 recruitment assay; assay type: functional, cell-based
[10] = biological target: Histamine H3 receptor (Homo sapiens, UniProt Q9Y5N1); assay: Displacement of [3H]UR-PI294 from human histamine H3 receptor stably expressed in baculovirus infected Sf9 cell membrane co-expressing G-alphai2 and G-beta1gamma2 incubated for 60 mins by scintillation counting analysis; assay type: cell membranes
Chain of Histamine H3 receptor (Q9Y5N1 whole entry): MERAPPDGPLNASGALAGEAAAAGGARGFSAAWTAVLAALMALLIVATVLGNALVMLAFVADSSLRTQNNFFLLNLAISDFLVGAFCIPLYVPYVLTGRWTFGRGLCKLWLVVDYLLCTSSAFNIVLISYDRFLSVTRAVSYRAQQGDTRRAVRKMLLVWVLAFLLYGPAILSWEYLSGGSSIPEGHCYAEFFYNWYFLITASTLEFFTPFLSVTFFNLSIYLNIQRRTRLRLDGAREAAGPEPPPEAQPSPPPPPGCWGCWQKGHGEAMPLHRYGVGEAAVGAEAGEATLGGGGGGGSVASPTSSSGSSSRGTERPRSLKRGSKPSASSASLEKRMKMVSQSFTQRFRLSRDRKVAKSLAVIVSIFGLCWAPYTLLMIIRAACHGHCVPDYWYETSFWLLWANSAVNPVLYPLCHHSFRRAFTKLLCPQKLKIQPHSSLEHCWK
In short: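 hH3R + Gαi2 + Gβ1γ2 expressed in Sf9 membranes. […] Mean ± SEM from N independent experiments in triplicate.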

[11] = biological target: T3, Histamine H2 receptor; assay: Agonist activity at human histamine H2 receptor stably expressed in HEK293T cells co-expressing NlucN-mGs/hH2R-NlucC assessed as induction of mini-Gs protein recruitment using furimazine as substrate measured for 45 mins by luminescence assay
[12] = biological target: T4, Histamine H2 receptor (Cavia porcellus, UniProt P47747); assay: Agonist activity at guinea pig histamine H2 receptor stably transfected in HEK293T cells co-expressing NlucN-mGs/gpH2R-NlucC by mini-G protein recruitment assay; assay type: functional, cell-based
T4 sequence (P47747 whole entry): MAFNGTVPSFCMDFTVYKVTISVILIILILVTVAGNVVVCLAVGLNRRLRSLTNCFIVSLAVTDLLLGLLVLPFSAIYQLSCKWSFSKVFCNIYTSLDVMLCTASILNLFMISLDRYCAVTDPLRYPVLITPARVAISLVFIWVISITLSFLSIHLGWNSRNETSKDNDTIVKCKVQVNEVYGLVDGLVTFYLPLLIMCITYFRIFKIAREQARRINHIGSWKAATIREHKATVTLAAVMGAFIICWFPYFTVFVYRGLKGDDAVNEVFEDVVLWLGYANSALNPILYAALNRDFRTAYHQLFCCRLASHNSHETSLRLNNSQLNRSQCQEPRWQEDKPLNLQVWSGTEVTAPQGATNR

[13] = biological target: T4, Histamine H2 receptor; assay: Agonist activity at histamine H2 receptor in spontaneous beating guinea pig right atrium assessed as increase in heart beat; assay type: functional, tissue-based, Right cardiac atrium
[14] = biological target: Histamine H2 receptor (Cavia porcellus) (UniProt P47747); assay: Agonist activity at guinea pig histamine H2 receptor stably transfected in HEK293T cells co-expressing NlucN-mGs/gpH2R-NlucC assessed as maximum efficacy at 100 uM by mini-G protein recruitment assay relative to histamine; assay type: functional, cell-based
Chain of Histamine H2 receptor (Cavia porcellus) (P47747 whole entry): as above

[15] = biological target: Histamine H2 receptor (Cavia porcellus) (UniProt P47747); assay: Agonist activity at histamine H2 receptor in spontaneous beating guinea pig right atrium assessed as increase in heart beat at 30 uM relative to histamine; assay type: functional, tissue-based; conditions: Right cardiac atrium
[16] = Chemical stability in pH 7.4 buffer measured at 0 to 2 weeks by HPLC analysis; assay type: physicochemical; conditions: time 0-2 weeks

T1 sequence (P14416 whole entry, canonical isoform): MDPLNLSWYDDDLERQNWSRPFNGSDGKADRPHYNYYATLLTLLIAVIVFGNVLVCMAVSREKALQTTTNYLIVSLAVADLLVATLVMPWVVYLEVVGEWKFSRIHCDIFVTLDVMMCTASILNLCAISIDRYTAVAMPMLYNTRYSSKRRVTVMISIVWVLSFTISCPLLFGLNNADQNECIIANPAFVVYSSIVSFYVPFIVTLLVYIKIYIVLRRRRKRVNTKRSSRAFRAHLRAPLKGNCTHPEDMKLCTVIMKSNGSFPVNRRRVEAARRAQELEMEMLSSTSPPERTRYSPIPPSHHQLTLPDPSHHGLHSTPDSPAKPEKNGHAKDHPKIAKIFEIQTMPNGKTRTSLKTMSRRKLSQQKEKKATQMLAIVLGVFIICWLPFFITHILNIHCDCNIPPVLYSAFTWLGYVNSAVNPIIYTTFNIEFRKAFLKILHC

Row | Structure (SMILES) | EC50 [1] [µM] | EC50 [2] [nM] | Ki [3] [nM] | Kd [4] [nM] | Ki [4] [µM] | EC50 [5] [nM] | Kd [6] [nM] | Ki [6] [µM] | Ki [7] [nM] | Ki [8] [nM] | EC50 [9] [nM] | Ki [10] [µM] | EC50 [11] [nM] | EC50 [12] [nM] | EC50 [13] [nM] | Emax [14] [%] | Emax [15] [%] | Stability [16]
1 | CC(CNC(=O)/N=C(\N)NCCCc1nnc(N)s1)C1CCCCC1 (stereo not drawn) | > 10 | 1350 | 1620 | 4.5 | 7.41 | 13.2 | 16 | 12.6 | 19.5 | 234 | 135 | 2.75 | 10.7 |  |  |  |  | 
2 | N/C(=N\C(=O)NCCCCCCNC(=O)/N=C(\N)NCCCc1nnc(N)s1)NCCCc1nnc(N)s1 | 1.12 |  | 955 | 4.5 | 3.55 | 34.7 | 16 | > 10 | 5.25 |  | 407 | 10 | 20 |  |  |  |  | 
3 | CC(NC(=O)/N=C(\N)NCCCc1nnc(N)s1)c1cccc(F)c1 (stereo not drawn) | > 10 | 1910 | > 10000 | 4.5 | 10.5 |  | 16 | > 10 | 8.13 | 661 | 75.9 | > 10 | 8.13 | 6.92 | 0.912 | 93 | 110 | 
4 | Cc1ccc(CC(C)CNC(=O)/N=C(\N)NCCCc2nnc(N)s2)cc1.O=C(O)C(F)(F)F.O=C(O)C(F)(F)F (stereo not drawn) |  | > 10000 | 1070 | 4.5 | 1.35 |  | 16 | 6.92 |  | 2040 |  | 2.34 |  | 14.8 | 95.5 |  |  | Stable
5 | C[C@@H](NC(=O)/N=C(\N)NCCCc1nnc(N)s1)c1ccccc1 | > 10 | 1070 | > 10000 | 4.5 | > 10 |  | 16 | > 10 | 12.9 | 3240 | 282 | > 10 | 20 | 25.1 | 2.88 | 90 | 98 | 
6 | CCCCCCNC(=O)/N=C(\N)NCCCc1nnc(N)s1 | > 10 | 813 | > 10000 | 4.5 | 5.01 |  | 16 | > 10 | 5.13 | 589 | 1070 | > 10 | 6.03 | 2.29 | 4.79 | 96 | 106 | 
